According to ChEMBL document CHEMBL4813946, “Discovery of novel 4-azaaryl-N-phenylpyrimidin-2-amine derivatives as potent and selective FLT3 inhibitors for acute myeloid leukaemia with FLT3 mutations” (Eur J Med Chem, 2021):

How the values were obtained:
[1] = biological target: T1, Receptor-type tyrosine-protein kinase FLT3 (Homo sapiens, UniProt P36888); assay: Inhibition of wild type FLT3 (unknown origin) using Glu/Tyr peptide substrate incubated for 120 mins measured after 40 mins incubation under dark by ADP-glo based luminescence assay
T1 sequence (P36888 whole entry): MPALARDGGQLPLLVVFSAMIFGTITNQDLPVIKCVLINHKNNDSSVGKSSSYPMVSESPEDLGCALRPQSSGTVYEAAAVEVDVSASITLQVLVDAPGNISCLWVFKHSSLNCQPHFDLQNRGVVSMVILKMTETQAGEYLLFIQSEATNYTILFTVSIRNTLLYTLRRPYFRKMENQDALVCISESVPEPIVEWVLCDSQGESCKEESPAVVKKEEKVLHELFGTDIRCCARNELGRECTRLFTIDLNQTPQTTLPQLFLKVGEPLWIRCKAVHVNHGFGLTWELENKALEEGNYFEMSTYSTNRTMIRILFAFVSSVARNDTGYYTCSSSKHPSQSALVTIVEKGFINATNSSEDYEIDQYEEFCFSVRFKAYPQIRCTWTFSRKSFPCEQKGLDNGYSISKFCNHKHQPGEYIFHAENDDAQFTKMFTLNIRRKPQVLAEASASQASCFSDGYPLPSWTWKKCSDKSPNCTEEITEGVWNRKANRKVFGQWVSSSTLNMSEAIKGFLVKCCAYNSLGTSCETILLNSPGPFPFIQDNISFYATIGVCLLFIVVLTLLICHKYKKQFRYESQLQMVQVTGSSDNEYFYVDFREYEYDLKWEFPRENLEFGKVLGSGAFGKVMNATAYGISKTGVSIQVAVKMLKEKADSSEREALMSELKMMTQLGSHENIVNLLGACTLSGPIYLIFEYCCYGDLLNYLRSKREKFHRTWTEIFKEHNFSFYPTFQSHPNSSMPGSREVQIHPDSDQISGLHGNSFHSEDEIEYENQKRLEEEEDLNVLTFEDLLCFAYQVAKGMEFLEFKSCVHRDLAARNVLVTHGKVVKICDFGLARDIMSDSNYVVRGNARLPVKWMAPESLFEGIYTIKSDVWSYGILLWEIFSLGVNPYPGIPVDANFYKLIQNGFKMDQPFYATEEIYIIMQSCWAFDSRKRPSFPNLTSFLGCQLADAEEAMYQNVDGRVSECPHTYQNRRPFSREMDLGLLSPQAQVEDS
In short: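 In-house ADP-Glo assay with poly(Glu,Tyr) 4:1 substrate in 40 mM Tris pH 7.5, 20 mM MgCl2, 50 µM DTT, 0.1 mg/mL BSA. Kinase at 20 nM. ADP-Glo reagent 40 min in the dark, detection reagent 30–40 min, then luminescence. Ki was derived from IC50 by Cheng-Prusoff.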

[2] = biological target: Cyclin-dependent kinase 1/cyclin B1 (Homo sapiens, UniProt P06493); assay: Inhibition of CDK1/cyclin B (unknown origin) using histone 1 protein substrate incubated for 120 mins measured after 40 mins incubation under dark by ADP-glo based luminescence assay; type: protein-complex assay
In short: (§1)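 In-house ADP-Glo assay with 2 mM DMSO stocks. Kinases were CDK1/cyclin B at 1 nM, CDK2/cyclin E1 at 10 nM and CDK7/cyclin H/MAT1 at 40 nM. Substrate was histone 1 for CDK1 and CDK2, and a RNA pol II CTD peptide for CDK7. Compound at 8–10 concentrations, 1:3 serial, final DMSO 0.5%. Reactions ran 60–120 min at room temperature, then ADP-Glo reagent 40 min in the dark, then detection reagent 40 min, read by luminescence. Ki was derived from IC50 by Cheng-Prusoff.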

[3] = biological target: Cyclin-dependent kinase 2/cyclin E1 (Homo sapiens, UniProt P24941); assay: Inhibition of CDK2/cyclin E (unknown origin) using histone 1 protein substrate incubated for 120 mins measured after 40 mins incubation under dark by ADP-glo based luminescence assay; type: protein-complex assay; in short: as §1
CDK7/Cyclin H/MNAT1 = CDK7/Cyclin H/MNAT1 (Homo sapiens, UniProt P50613); assay: Inhibition of CDK7/cyclin H/MAT1 (unknown origin) using HYSPTSPSYSPTSPSYSPTSPSKKKK-O substrate incubated for 120 mins measured after 40 mins incubation under dark by ADP-glo based luminescence assay; type: protein-complex assay; in short: as §1
MV4-11 [4] = assay: Antiproliferative activity against human MV4-11 cells incubated for 72 hrs by resazurin assay; type: functional
In short: (§2)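 Cells seeded and pre-incubated 24 h at 37 °C, 5% CO2, then given a five-fold dilution series of compound (from 10 mM DMSO stock) in medium, in triplicate. Resazurin added after 72 h exposure, 4 h in dark at 37 °C. Fluorescence read at 570/585 nm, normalised to DMSO vehicle. GI50 by non-linear regression; mean ± SD of at least two replicates.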

[5] = biological target: Receptor-type tyrosine-protein kinase FLT3 (Homo sapiens, UniProt P36888, ITD); assay: Inhibition of FLT3 ITD mutant (unknown origin) using Glu/Tyr peptide substrate incubated for 80 mins measured after 40 mins incubation under dark by ADP-glo based luminescence assay
[6] = Inhibition of FLT3 ITD-NPOS mutant (unknown origin) incubated for 120 mins by ADP-glo based luminescence assay; parameters: species or system Homo sapiens
[7] = Inhibition of FLT3 ITD-W51 mutant (unknown origin) incubated for 120 mins by ADP-glo based luminescence assay; parameters: species or system Homo sapiens
[8] = biological target: Receptor-type tyrosine-protein kinase FLT3 (Homo sapiens, UniProt P36888, D835Y); assay: Inhibition of FLT3 D835Y mutant (unknown origin) incubated for 120 mins by ADP-glo based luminescence assay
[9] = Inhibition of FLT3 Y591-V592insVDFREYEYD mutant (unknown origin) incubated for 120 mins by ADP-glo based luminescence assay; parameters: species or system Homo sapiens
[10] = biological target: Receptor-type tyrosine-protein kinase FLT3 (Homo sapiens, UniProt P36888, F594-R595INSR); assay: Inhibition of FLT3 F594_R595insR mutant (unknown origin) incubated for 120 mins by ADP-glo based luminescence assay
[11] = biological target: Receptor-type tyrosine-protein kinase FLT3 (Homo sapiens, UniProt P36888, R595-E596INSEY); assay: Inhibition of FLT3 R595_E596insEY mutant (unknown origin) incubated for 120 mins by ADP-glo based luminescence assay
MV4-11 [12] = assay: Antiproliferative activity against human MV4-11 cells harboring FLT3-ITD mutant assessed as reduction in cell viability after 72 hrs by resazurin assay; type: functional; in short: as §2
[13] = Antiproliferative activity against human MOLM-13 cells harboring FLT3-ITD mutant assessed as reduction in cell viability after 72 hrs by resazurin assay; type: functional; conditions: MOLM-13, 72 h; in short: as §2
NB-4 = assay: Antiproliferative activity against human NB-4 cells harboring wild type FLT3 assessed as reduction in cell viability after 72 hrs by resazurin assay; type: functional; in short: as §2
THP-1 = assay: Antiproliferative activity against human THP-1 cells harboring wild type FLT3 assessed as reduction in cell viability after 72 hrs by resazurin assay; type: functional; in short: as §2
Jurkat = assay: Antiproliferative activity against human Jurkat cells harboring FLT3 knockout gene assessed as reduction in cell viability after 72 hrs by resazurin assay; type: functional; in short: as §2
K562 = assay: Antiproliferative activity against human K562 cells harboring FLT3 knockout gene assessed as reduction in cell viability after 72 hrs by resazurin assay; type: functional; in short: as §2
U-937 = assay: Antiproliferative activity against human U-937 cells harboring wild type/low FLT3 assessed as reduction in cell viability after 72 hrs by resazurin assay; type: functional; in short: as §2

Sequence of Cyclin-dependent kinase 1/cyclin B1 (P06493 whole entry): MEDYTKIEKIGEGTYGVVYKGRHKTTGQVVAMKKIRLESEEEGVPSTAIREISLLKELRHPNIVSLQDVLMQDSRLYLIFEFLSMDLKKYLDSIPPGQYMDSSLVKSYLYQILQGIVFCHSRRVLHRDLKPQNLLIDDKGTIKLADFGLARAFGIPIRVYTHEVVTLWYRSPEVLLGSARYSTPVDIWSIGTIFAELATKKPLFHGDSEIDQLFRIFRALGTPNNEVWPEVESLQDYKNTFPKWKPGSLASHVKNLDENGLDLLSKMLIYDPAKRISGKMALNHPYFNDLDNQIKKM
Sequence of Cyclin-dependent kinase 1/cyclin B1 (P14635 whole entry, further chain): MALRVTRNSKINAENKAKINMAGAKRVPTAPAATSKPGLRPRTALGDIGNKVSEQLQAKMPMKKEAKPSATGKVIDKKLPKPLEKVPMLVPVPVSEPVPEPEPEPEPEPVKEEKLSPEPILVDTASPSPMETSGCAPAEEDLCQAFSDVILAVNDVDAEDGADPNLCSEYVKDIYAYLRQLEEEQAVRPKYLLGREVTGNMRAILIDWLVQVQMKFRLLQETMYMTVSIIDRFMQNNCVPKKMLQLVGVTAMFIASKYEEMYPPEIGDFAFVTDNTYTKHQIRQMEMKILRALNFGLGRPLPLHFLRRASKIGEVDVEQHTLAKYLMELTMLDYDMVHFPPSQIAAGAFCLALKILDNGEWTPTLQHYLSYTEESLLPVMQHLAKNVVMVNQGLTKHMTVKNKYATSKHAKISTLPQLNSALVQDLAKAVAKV
Sequence of CDK7/Cyclin H/MNAT1 (P51946 whole entry): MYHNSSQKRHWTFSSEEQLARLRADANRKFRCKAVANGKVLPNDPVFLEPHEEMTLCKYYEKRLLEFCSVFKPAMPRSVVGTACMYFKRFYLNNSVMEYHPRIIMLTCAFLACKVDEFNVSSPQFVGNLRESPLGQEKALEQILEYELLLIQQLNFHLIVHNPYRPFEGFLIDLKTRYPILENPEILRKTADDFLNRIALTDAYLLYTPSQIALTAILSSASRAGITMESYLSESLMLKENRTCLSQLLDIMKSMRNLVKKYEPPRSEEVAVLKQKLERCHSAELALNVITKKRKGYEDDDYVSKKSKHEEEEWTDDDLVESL
Sequence of CDK7/Cyclin H/MNAT1 (P50613 whole entry): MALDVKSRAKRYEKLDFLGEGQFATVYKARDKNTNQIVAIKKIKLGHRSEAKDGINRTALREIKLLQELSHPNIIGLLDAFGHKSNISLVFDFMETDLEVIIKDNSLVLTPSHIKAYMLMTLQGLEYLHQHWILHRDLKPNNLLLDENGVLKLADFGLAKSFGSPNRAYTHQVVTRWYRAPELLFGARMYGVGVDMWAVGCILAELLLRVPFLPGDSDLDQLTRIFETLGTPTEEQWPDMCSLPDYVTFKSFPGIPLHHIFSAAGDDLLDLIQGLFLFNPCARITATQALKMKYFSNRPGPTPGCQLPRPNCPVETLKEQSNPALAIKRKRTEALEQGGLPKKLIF
Sequence of CDK7/Cyclin H/MNAT1 (P51948 whole entry, further chain): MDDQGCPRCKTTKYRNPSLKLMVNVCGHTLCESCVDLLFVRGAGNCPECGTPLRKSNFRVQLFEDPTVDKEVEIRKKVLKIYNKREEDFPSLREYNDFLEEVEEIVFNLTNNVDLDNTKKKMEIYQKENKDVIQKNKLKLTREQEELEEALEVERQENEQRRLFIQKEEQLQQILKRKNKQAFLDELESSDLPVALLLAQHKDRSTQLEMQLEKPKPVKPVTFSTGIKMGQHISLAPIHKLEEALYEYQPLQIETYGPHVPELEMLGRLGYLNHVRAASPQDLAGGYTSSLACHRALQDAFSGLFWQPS

Compound | Ki [1] [nM] | Ki [2] [nM] | Ki [3] [nM] | Ki (CDK7/Cyclin H/MNAT1) [nM] | GI50 (MV4-11 [4]) [nM] | Ki [5] [nM] | Ki [6] [nM] | Ki [7] [nM] | Ki [8] [nM] | Ki [9] [nM] | Ki [10] [nM] | Ki [11] [nM] | GI50 (MV4-11 [12]) [nM] | GI50 [13] [nM] | GI50 (NB-4) [nM] | GI50 (THP-1) [nM] | GI50 (Jurkat) [nM] | GI50 (K562) [nM] | GI50 (U-937) [nM]
CC(=O)N1CCN(c2ccc(Nc3ncc(C#N)c(-c4c[nH]c5ccccc45)n3)cc2)CC1 | 4 | 4050 | > 5000 | 426 | 4 | 0.4 |  |  |  |  |  |  |  |  |  |  |  |  | 
CC(=O)N1CCN(c2ccc(Nc3nccc(-c4cn(C)c5ccccc45)n3)cc2)CC1 | 149 | > 5000 | > 5000 | > 5000 | 252 | 133 |  |  |  |  |  |  |  |  |  |  |  |  | 
CC(=O)N1CCN(c2ccc(Nc3ncc(C#N)c(-c4n[nH]c5ccccc45)n3)cc2)CC1 | 21 | 1650 | > 5000 | > 5000 | 17 | 0.2 | < 0.3 | < 0.3 | < 0.3 | < 0.3 | < 0.3 | < 0.3 | 17 | 0.4 | 126 | 3040 | > 10000 | 185 | > 10000
CC(=O)N1CCCN(c2cccc(Nc3nccc(-c4cnc5n(C)cccc4-5)n3)c2)CC1 | 1 | 1760 | > 5000 | > 5000 | 24 | 0.7 |  |  |  |  |  |  |  |  |  |  |  |  | 
CC(=O)N1CCCN(c2cccc(Nc3nccc(-c4n[nH]c5ccccc45)n3)c2)CC1 | 1 | 727 | > 5000 | > 5000 | 18 | 0.6 |  |  |  |  |  |  |  |  |  |  |  |  | 
CC(=O)N1CCN(c2ccc(Nc3ncc(C#N)c(-c4c(C)[nH]c5ccccc45)n3)cc2)CC1 | 119 | > 5000 | 2170 | 536 | 390 | 2 |  |  |  |  |  |  |  |  |  |  |  |  | 
CC(=O)N1CCN(c2ccc(Nc3nccc(-c4nn(C)c5ccccc45)n3)cc2)CC1 | 883 | > 5000 | > 5000 | > 5000 | 181 | 274 |  |  |  |  |  |  |  |  |  |  |  |  | 
CC(=O)N1CCN(c2ccc(Nc3nccc(-c4c[nH]c5ccccc45)n3)cc2)CC1 | 22 | > 5000 | > 5000 | > 5000 | 33 | 11 |  |  |  |  |  |  |  |  |  |  |  |  | 
CCc1nc(C(N)=O)c(Nc2ccc(N3CCC(N4CCN(C)CC4)CC3)c(OC)c2)nc1NC1CCOCC1 [GILTERITINIB] |  | > 5000 | 1480 | > 5000 | 2 |  |  |  |  |  |  |  |  |  |  |  |  |  | 
